Experiments:
[1] = molecular target: heteromeric rod CNG channels consisting of CNGA1 and CNGB1 subunits (Bos taurus, UniProt Q00194+Q28181); type: cell-based; details: 20 µM blocker, Vm = +50 mV
chymotrypsin = chymotrypsin (Bos taurus, UniProt P00766); assay: In vitro hydrolysis by chymotrypsin; type: in vitro ADME; details: 50 µM compound, 37 °C
In short: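 Hydrolysis was followed by diode-array UV absorbance at the product peak wavelength, starting on compound addition. Runs were in triplicate. Enzyme activity was confirmed separately with 90 µM 4-nitrophenyl acetate in 0.1 M HEPES, pH 6.5, 37 °C, read at 404 nm for 10 min.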

proteinase K = proteinase K (Parengyodontium album, UniProt P06873); assay: In vitro hydrolysis by proteinase K; type: in vitro ADME, Engyodontium album; details: 50 µM compound, 37 °C
[2] = molecular target: butyrylcholinesterase purified from human blood serum (Homo sapiens, UniProt P06276); assay: In vitro hydrolysis by serum cholinesterase; type: in vitro ADME; details: even after 24 h incubations
Sequence of butyrylcholinesterase purified from human blood serum (P06276 29-602): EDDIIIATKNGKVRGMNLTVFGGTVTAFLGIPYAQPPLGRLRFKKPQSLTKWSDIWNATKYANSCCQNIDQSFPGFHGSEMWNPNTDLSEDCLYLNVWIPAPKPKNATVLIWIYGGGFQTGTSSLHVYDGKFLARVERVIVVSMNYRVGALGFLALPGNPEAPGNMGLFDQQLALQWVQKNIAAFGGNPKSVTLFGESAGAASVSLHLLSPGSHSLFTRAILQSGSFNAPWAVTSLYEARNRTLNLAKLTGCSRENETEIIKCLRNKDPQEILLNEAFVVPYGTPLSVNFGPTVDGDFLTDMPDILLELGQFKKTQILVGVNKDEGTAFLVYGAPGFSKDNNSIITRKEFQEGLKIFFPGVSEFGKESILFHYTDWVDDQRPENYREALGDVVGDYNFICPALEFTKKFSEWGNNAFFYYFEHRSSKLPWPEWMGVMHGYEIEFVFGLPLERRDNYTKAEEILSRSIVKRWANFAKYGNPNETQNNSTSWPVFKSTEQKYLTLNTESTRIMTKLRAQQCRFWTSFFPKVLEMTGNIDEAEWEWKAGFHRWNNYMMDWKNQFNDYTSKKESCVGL

Sequence of proteinase K (P06873 106-384): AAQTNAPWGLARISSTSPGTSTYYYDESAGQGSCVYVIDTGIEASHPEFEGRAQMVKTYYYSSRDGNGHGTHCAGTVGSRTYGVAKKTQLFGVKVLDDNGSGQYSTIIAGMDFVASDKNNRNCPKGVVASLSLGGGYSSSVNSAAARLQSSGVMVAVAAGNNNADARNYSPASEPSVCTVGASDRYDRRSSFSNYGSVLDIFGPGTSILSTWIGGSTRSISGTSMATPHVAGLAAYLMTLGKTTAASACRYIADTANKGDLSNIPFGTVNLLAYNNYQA
Sequence of heteromeric rod CNG channels consisting of CNGA1 and CNGB1 subunits (Q00194 whole entry): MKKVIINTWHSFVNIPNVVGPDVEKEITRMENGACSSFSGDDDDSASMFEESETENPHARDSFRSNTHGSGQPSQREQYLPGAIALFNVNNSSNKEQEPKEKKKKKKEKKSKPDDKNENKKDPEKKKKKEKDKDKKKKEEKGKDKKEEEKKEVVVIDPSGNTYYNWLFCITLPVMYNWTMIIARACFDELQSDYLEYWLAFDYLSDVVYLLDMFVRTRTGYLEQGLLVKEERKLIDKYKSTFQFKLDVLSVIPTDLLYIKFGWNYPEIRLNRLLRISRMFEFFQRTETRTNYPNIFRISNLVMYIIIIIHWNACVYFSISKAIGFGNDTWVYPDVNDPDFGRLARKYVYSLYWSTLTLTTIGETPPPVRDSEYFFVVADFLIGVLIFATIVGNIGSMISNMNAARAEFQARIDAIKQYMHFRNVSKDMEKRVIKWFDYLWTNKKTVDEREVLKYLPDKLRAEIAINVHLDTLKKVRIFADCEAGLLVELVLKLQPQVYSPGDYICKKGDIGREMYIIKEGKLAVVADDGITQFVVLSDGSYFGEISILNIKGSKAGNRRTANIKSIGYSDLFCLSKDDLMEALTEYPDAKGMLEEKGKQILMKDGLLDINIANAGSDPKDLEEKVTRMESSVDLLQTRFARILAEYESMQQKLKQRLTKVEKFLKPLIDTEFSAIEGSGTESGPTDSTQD
Sequence of heteromeric rod CNG channels consisting of CNGA1 and CNGB1 subunits (Q28181 whole entry): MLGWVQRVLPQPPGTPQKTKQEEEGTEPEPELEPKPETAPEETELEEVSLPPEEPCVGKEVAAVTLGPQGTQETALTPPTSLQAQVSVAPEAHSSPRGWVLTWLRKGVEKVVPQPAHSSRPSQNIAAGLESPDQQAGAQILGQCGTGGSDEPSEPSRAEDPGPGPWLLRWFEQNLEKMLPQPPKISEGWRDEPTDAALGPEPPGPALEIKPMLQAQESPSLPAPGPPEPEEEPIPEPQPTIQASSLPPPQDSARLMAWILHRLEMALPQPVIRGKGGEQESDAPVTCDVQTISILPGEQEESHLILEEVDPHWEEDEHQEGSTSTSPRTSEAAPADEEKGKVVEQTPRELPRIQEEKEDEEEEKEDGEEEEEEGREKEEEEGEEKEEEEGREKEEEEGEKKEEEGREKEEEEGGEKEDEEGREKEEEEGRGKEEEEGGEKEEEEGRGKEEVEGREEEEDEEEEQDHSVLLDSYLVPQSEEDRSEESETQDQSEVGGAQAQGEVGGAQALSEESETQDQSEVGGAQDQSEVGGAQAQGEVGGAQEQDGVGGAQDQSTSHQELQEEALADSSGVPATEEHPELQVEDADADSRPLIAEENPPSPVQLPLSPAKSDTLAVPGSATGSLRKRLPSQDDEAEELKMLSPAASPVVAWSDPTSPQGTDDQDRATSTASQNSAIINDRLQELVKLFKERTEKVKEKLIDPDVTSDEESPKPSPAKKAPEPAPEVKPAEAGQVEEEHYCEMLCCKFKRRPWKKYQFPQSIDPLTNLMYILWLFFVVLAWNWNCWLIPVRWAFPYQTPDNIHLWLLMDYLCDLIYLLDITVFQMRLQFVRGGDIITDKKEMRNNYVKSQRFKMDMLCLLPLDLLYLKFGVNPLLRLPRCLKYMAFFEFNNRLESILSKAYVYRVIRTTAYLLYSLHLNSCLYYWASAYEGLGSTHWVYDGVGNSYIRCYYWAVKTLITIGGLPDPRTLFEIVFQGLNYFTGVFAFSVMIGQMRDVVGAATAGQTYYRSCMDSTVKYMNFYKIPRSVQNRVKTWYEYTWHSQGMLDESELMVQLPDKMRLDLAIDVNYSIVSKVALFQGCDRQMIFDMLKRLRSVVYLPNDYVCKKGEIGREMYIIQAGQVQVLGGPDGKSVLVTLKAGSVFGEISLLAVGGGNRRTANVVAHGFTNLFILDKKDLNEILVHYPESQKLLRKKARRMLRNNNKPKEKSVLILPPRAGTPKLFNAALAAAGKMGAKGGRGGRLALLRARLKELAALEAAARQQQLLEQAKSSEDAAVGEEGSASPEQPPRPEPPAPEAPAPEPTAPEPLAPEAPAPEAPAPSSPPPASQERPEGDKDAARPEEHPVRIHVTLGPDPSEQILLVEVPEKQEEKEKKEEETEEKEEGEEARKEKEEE

SMILES | block of 2 mM cGMP-induced currents [1] | hydrolysis by chymotrypsin (chymotrypsin) | hydrolysis by proteinase K (proteinase K) | hydrolysis product detection by butyrylcholinesterase [2]
COc1ccc([C@H]2Sc3ccccc3N(CCN(C)C)C(=O)[C@H]2OC(C)=O)cc1 (relative stereo) [l-cis-diltiazem] | 74.2 ± 5.8% | – | – | –
CCCCNc1ccc(C(=O)NCCN(C)C)cc1 [Compound 6, 4-(Butylamino)-N-(2-(dimethylamino)ethyl)benzamide] | – | resistant | resistant | –
CCCCCCCCNc1ccc(C(=O)NCCN(C)C)cc1 [Compound 7, 4-(Octylamino)-N-(2-(dimethylamino)ethyl)benzamide] | – | resistant | resistant | –
CCCCNc1ccc(C(=S)NCCN(C)C)cc1 [Compound 8, 4-(Butylamino)-N-(2-(dimethylamino)ethyl)benzothioamide] | – | completely resistant | completely resistant | much too stable for our system to detect any hydrolysis product
CCCCCCCCNc1ccc(C(=S)NCCN(C)C)cc1 [Compound 9, 4-(Octylamino)-N-(2-(dimethylamino)ethyl)benzothioamide] | – | completely resistant | completely resistant | much too stable for our system to detect any hydrolysis product

From paper PMC3132207 (Journal of medicinal chemistry, 2011)
